Screens as filed in PubChem.
An excerpt weighted towards active compounds, which were near 2.5% of everything screened.
PRMT1 FP inh: PRMT1 methyltransferase inhibitors, primary screen, biochemical, fluorescence polarization; Protein arginine N-methyltransferase 1 (Homo sapiens), Q99873; recombinant PRMT1, activity-based probe fluorescence polarization; inhibition, % at 2.79 µM; hit rate 1.3% among 370,000;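 active means inhibition above about 21% made by adding two undisclosed values, limit read from the data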
eLon inh: inhibitors of E. coli Lon protease, primary screen, biochemical, fluorescence polarization | purified E. coli Lon protease | hit rate 0.42% among 360,000 | inhibition, % at 7.94 µM | P0A9M0; in the data active means inhibition above about 13%, passing the limit was not always enough;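 further: 0% = enzyme with probe and DMSO and 100% = no enzyme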
PAD4 FP inh: human PAD4 inhibitors, primary screen, biochemical, fluorescence polarization, 1536-well format; Protein-arginine deiminase type-4 (Homo sapiens), Q9UM07; recombinant PAD4, RCA probe fluorescence polarization; inhibition, % at 6.36 µM; hit rate 0.41% among 330,000;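 active means percent inhibition above a cutoff equal to the mean of all tested compounds plus 3 SD, cut at about 15% in these data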;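 further: 0% = PAD4 with RCA probe and DMSO and 100% = probe without PAD4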
GSTO1 counter: inhibitors of recombinant GSTO1, primary screen, counter-screen for RBBP9 inhibitor project, biochemical, fluorescence polarization; hit rate 1.1% among 300,000; inhibition, % at 5.96 µM; Glutathione S-transferase omega-1 (Homo sapiens), P78417; activity-based probe fluorescence polarization; AID 1974, 2009;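 active means inhibition above the campaign mean inhibition plus 3 SD, cut at about 35% in these data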;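 further: 0% = GSTO1-1 with DMSO and 100% = wells lacking GSTO1-1 enzyme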
Target sequence (P78417 whole entry, looked up): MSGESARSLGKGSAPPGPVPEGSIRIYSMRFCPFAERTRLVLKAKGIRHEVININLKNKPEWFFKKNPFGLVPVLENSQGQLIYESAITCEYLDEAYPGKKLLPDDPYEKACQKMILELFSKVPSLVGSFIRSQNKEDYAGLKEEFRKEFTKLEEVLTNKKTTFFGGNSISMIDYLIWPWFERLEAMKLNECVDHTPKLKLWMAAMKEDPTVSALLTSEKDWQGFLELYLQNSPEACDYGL
TDP2 absorb: human TDP2 enzyme inhibitors, primary screen, biochemical, epi absorbance, recombinant enzyme; T5PNP hydrolysis, p-nitrophenol absorbance 415 nm; inhibition, % at 12.8 µM; hit rate 0.34% among 370,000; AID 720702, 2013;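 active means inhibition above the mean of all tested compounds plus 3 SD, set per campaign, cut at about 25% in these data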;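 further: 0% = DMSO with enzyme and 100% = buffer with substrate but no TDP2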
Target sequence (O95551 whole entry, looked up): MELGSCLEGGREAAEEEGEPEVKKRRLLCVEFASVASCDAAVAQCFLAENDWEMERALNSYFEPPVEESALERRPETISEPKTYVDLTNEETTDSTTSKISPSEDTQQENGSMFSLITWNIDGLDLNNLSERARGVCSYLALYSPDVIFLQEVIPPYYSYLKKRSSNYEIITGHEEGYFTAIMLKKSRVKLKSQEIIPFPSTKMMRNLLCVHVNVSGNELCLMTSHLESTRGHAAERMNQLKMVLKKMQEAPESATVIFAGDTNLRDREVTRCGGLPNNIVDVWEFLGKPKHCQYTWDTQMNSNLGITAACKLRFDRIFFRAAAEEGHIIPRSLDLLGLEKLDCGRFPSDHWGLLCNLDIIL
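Incubation: 2 h at 37 °C; Test system: recombinant human TDP2; Quantity: enzyme 120 nM; Read-out basis: percent inhibition; Medium: 50 mM Tris-HCl pH 7.5 with Mg2+, KCl, DTT, BSA; Repeats: single replicate; Compound: 12.8 µM single point, 1% DMSO; Signal: epi absorbance; Reagent: 5 mM T5PNP chromogenic substrate; Benchmarks: no-enzyme high, DMSO-plus-enzyme low.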
GSTO1 confirm: GSTO1 inhibitor hit confirmation, counter-screen for RBBP9 inhibitor project, biochemical, fluorescence polarization, triplicate | shares compounds with GSTO1 counter | recombinant GSTO1, probe fluorescence polarization | inhibition, % at 5.96 µM | hit rate 54% among 2,400;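 active means inhibition above the primary screen's cutoff, its mean inhibition plus 3 SD, cut at about 35% in these data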;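 further: loss of polarization as inhibitors block binding of rhodamine sulfonate ester activity probe; 0% = GSTO1 with DMSO and 100% = wells lacking GSTO1 enzyme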
GSTO1 recomb ABPP: inhibitors of purified human GSTO1, late-stage follow-up, biochemical, gel ABPP, SE-Rh probe, percent inhibition. hit rate 30% among 130. shares compounds with GSTO1 counter. recombinant GSTO1, gel ABPP SE-Rh probe fluorescence. inhibition, % at 1 µM;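 active means inhibition of the enzyme GSTO1 above about 75%, limit read from the data; inactive means inhibition below that limit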
An asterisk follows results filed as active; nt = not tested or not shown.

SMILES | PRMT1 FP inh | eLon inh | PAD4 FP inh | GSTO1 counter | TDP2 absorb | GSTO1 confirm | others
CC(=O)c1cc2c(cc1NC(=O)c1cccc(S(=O)(=O)N3CCN(C)CC3)c1)OCO2 | 0.0 | -2.1 | -15.2 | 60.6* | -9.6 | 21.8
CC(=O)Nc1ccc(NS(=O)(=O)c2ccc3c(c2)n(C)c(=O)n3C)cc1 | -3.2 | -3.2 | -1.3 | 0.0 | 9.7 | nt
COc1cc(S(=O)(=O)N(Cc2cccnc2)Cc2ccco2)ccc1-n1cnnn1 | 1.7 | -1.6 | -3.0 | 39.6* | 7.5 | 3.9
COC(=O)CCC(=O)OC1(C)C(=O)C=C2C=C(C3CC3)N(c3cccc(C#N)c3)C=C2C1=O (stereo unspecified) | 8.3 | 14.5 | -10.9 | 58.0* | 7.0 | 7.5
COC(=O)[C@]12C[C@H](CC(=O)N3CCSCC3)C(=O)N(Cc3ccc4c(c3)OCO4)C1=C[C@H](C(C)C)O[C@@H]2C1CC1 | 2.2 | nt | nt | nt | -1.2 | nt
COc1ccc(/C(C)=N/NC(=O)Cc2cc(=O)[nH][nH]2)cc1OC | -4.7 | nt | nt | nt | 2.6 | nt
O=S(=O)(c1ccccc1)N(CC1CO1)c1ccccc1 (stereo unspecified) | -0.9 | -3.2 | 0.0 | 70.8* | 16.7 | 82.8* | GSTO1 recomb ABPP=63.0
COC(=O)CN(C#N)c1nc(NC(C)C)nc(OC)n1 | -1.3 | -9.1 | 3.5 | 6.8 | 6.3 | nt
CC(=O)C1=C(c2ccc(Br)cc2)C(=O)c2ccccc2C1=O | 14.0 | 7.1 | -6.2 | 38.6* | 3.3 | 3.0
Cc1ccc2nc(Cl)c3nnnn3c2c1 | nt | -5.1 | 21.7* | -14.4 | nt | nt
Cc1ccc(-c2cc(O)cc3sc(=O)oc23)cc1C | 7.7 | 1.3 | 6.6 | 53.4* | -16.0 | 7.8
Cc1ccccc1NC(=O)N(C)[C@H]1C[C@H]2c3[nH]c4c(-c5ccc6c(c5)OCO6)cccc4c3CCN2C[C@H]1[C@H](C)O | 0.6 | nt | nt | nt | 3.0 | nt
Cc1cc(=O)oc2cc(OCCSc3nnc(-c4ccccc4)o3)ccc12 | 3.3 | -4.3 | -1.4 | 15.2 | -3.8 | nt
Cc1ccc(S(=O)(=O)NN(Cc2ccccc2)Cc2ccccc2)cc1 | 1.2 | 5.3 | nt | nt | 3.4 | nt
O=c1cc(C(Cl)(Cl)Cl)oc2c1ccc1ccccc12 | -0.9 | 1.4 | 1.2 | 46.9* | -0.3 | 80.3*
Cc1ccc(N2C(=O)CC(N3CCN(c4ccc(F)cc4)CC3)C2=O)c(C)c1 (stereo unspecified) | 7.2 | 0.7 | 0.5 | 4.6 | -19.0 | nt
CC(C)(C)c1ccc(-c2nnc(SCC3CCCCO3)n2-c2ccc(Cl)cc2)cc1 (stereo unspecified) | -2.0 | nt | nt | nt | 13.3 | nt
CCOC(=O)[C@@]12CCCC3=C1N(CCC3)C(=O)[C@H]2CC(=O)NCc1cccs1 | -1.5 | nt | nt | nt | 0.8 | nt
CN1CCCN(C(=O)C2CCCN(C(=O)c3ccc4c(c3)NC(=O)CS4)C2)CC1 (stereo unspecified) | -2.5 | nt | nt | nt | -5.7 | nt
O=C(O)[C@@H]1[C@H]2C[C@H]3c4[nH]c5ccccc5c4CCN3C[C@@H]2CC[C@@H]1O | 18.1 | 36.0 | 0.1 | 6.4 | -5.6 | nt
COc1cccc(N(C(=O)CCl)C(C(=O)NCCc2ccccc2)c2cccs2)c1 (stereo unspecified) | 2.2 | -13.5 | 11.0 | 93.8* | 3.3 | 95.3* | GSTO1 recomb ABPP=75.0*
O=C(Nc1nc(-c2ccccn2)cs1)c1cc2ccccc2o1 | -5.0 | -0.3 | -6.2 | 48.1* | -0.3 | 38.9*
C[C@@H]1O[C@@H](O[C@@H]2[C@@H](O)[C@H](OCCc3ccc(O)c(O)c3)O[C@H](CO)[C@H]2OC(=O)/C=C/c2ccc(O)c(O)c2)[C@H](O)[C@H](O)[C@H]1O | 24.6* | 1.3 | 3.5 | nt | 2.3 | nt
Cc1cc(C)cc(-c2c(C(=O)c3ccc(Br)cc3)[nH]c(N)c2C(=O)NCc2ccc(Cl)cc2)c1 | 3.4 | nt | nt | nt | -0.1 | nt
COc1ccc(/C=C2\CC3(OC(=O)C4CCCC4)CCCN2C3)cc1 (stereo unspecified) | 0.1 | nt | nt | nt | 7.3 | nt
SMILES | PRMT1 FP inh | eLon inh | PAD4 FP inh | GSTO1 counter | TDP2 absorb | GSTO1 confirm | others
O=C1N[C@@H](Cc2ccccc2)C(=O)N2[C@@H]3N(S(=O)(=O)c4ccccc4)c4ccccc4[C@]3(Br)C[C@@H]12 | -0.4 | -4.5 | -0.6 | -2.6 | -4.3 | nt
COc1cc(OC)c(NS(=O)(=O)c2cc(C(=O)OC(C)C(=O)NC3CC3)c(Cl)cc2Cl)cc1Cl (stereo unspecified) | 0.0 | 0.4 | -1.8 | 46.4* | 11.9 | 65.6*
CCN(CC)c1ccc(N=Cc2cc(Br)ccc2O)cc1 | 22.2* | -5.1 | 13.5 | 74.3* | -3.4 | 6.0
COC(=O)c1cc(-c2cccc(OC(F)(F)F)c2)c(=O)n2c1CCC2 | 2.8 | nt | nt | nt | 1.6 | nt
CCOC(=O)N1CCN(C(=O)Cc2ccc(Cl)cc2)CC1 | 0.3 | -1.1 | -0.6 | -2.9 | 1.1 | nt
O=C(O)/C=C\C(=O)Nc1ccc(N2CCN(c3ccc(Cl)cc3)CC2)cc1 | 3.3 | 0.7 | 2.2 | 59.2* | 2.2 | 8.3
O=c1oc2ccccc2c(O)c1CN1CCCCC1 | -3.7 | -2.2 | -2.1 | -68.6 | 6.2 | nt
CCN=c1scc(C)n1/N=C/c1cc(Br)c(O)c(Br)c1 | -5.0 | 3.0 | -2.0 | 46.2* | -3.7 | 21.2
COC(=O)[C@]1(CNC(=O)C(C)(C)C)CC(=O)N(C)[C@@H]1c1ccccc1 | 5.0 | nt | nt | nt | 1.3 | nt
CC1CC(C)(C)Nc2ccc(OC(=O)c3ccco3)cc21 (stereo unspecified) | -3.6 | 1.4 | 0.3 | 43.5* | 0.2 | 5.1
COc1cccc(/C=N/NC(=O)NC2CCCCC2)c1O | -1.4 | 15.9 | -2.9 | 38.3* | -25.1 | 6.2
COc1ccc(CCc2nnc(N)s2)cc1OC | 0.6 | 1.2 | 2.7 | 1.0 | 21.7 | nt
CCCCCn1c(=O)[nH]c2cc(C(=O)O)ccc2c1=O | -2.7 | 2.1 | 0.9 | -2.0 | 10.1 | nt
Cc1nn(-c2ccccc2)c(Cl)c1CN(C(=O)CCl)c1ccc(Cl)cc1 | -1.0 | 3.9 | 13.7 | 82.4* | -7.1 | 92.8* | GSTO1 recomb ABPP=88.0*
CCN(CC(=O)NC(C)(C)C)C(=O)CCl | 4.9 | -1.6 | -3.3 | 67.1* | -5.1 | 85.6* | GSTO1 recomb ABPP=11.0
N#C/C(=C\c1cc(O)c(O)c(O)c1)C(N)=O | 58.6* | -18.1 | 9.7 | 58.8* | -2.5 | 14.7
Cc1cc(C(=O)NNC(=S)NC(=O)/C=C/c2ccccc2Cl)n[nH]1 | 5.7 | 2.5 | -0.3 | 57.9* | -12.4 | 9.9
O=C(Nc1csc([N+](=O)[O-])c1)Nc1ccccc1Cl | -3.9 | 1.7 | -2.5 | -1.2 | -3.6 | nt
CC1=NN(c2ccccc2)C(=O)/C1=C/C=C/C=C/N(C)C | -3.3 | -152.1 | -19.0 | -41.8 | 8.3 | nt
